# Assay outcomes as filed in PubChem.
# RanGTP-Imp inh: inhibitors of RanGTP-importin-beta interaction, primary screen, biochemical, FRET, CFP-Ran, YFP-importin-beta, homogeneous. cell-free CFP-Ran/YFP-importin-beta FRET ratio. inhibition, % (concentration not given with the values). actives 1.1% (n = 300,000);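 active means more than half of the replicate wells show a fall in the fluorescence ratio signal beyond about 16%, limit read from the data, passing the limit was not always enough; inconclusive means exactly half of the replicate wells pass the set limit; inactive means fewer than half of replicates pass the limit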;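 further: 0% = DMSO wells and 100% = Ran loaded with GDP instead of GTP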
# PHOSPHO1 block: inhibitors of human PHOSPHO1 phosphatase; inhibition, % at 13.3 µM; Q8TCT1; actives 1.1% (n = 290,000); recombinant PHOSPHO1, absorbance phosphatase assay; in the data active means inhibition above about 60%
# Target sequence (Q8TCT1 whole entry, looked up): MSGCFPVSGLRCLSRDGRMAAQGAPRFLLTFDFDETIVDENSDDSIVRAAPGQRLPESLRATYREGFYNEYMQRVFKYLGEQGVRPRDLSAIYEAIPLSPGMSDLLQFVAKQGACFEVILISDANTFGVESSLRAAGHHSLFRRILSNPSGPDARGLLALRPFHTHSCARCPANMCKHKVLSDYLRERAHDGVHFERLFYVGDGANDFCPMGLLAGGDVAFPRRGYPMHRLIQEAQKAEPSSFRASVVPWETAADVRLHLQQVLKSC
# Wee1 degr inh: human Wee1 degradation inhibition, primary screen | P30291 | HeLa Luc-Wee1K328M stability, luciferase luminescence; 100% = proteasome inhibitor MG132 effect | reporter increase, % at 5 µM | actives 1.2% (n = 220,000) | AID 1321;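 active means activation above the mean of all tested compounds plus 3 SD, set per screening run, cut at about 8.8% in these data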;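 further: cells exposed to compound for 20 h before luminescence read; 0% = DMSO alone and 100% = MG132 at 30 µM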
# Efa HMGR inh: inhibitors of class II HMG-CoA reductase from Enterococcus faecalis | inhibition, % at 10 µM | purified E. faecalis HMGR, NADPH absorbance 340 nm kinetic | AID 1066 | actives 0.41% (n = 190,000);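 active means inhibition above a set limit, the median over all tested compounds plus 3 SD, cut at about 9.5% in these data; inconclusive means no clear call, values can overlap the other calls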;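 further: enzyme runs in reverse so mevalonate oxidation gives rising NADPH absorbance; 0% = complete reaction with DMSO and 100% = background rate lacking mevalonate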
# Runt-CBFb FRET: blocks binding of human RUNX1 Runt domain to CBFb. actives 0.46% (n = 220,000). inhibition, % at 20 µM. Cerulean-Runt/Venus-CBFb FRET ratio 530/480, 1 h. Q01196+Q13951. AID 1496;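 active means inhibition over about 50% at 20 µM in the single-dose screen, limit read from the data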;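 further: 0% = DMSO wells and 100% = excess unlabeled CBFb competitor control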
#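 Assay system: Cerulean-Runt domain fusion protein, energy donor; Signal: fluorescence energy transfer, 422 nm excitation, 530/480 nm emission; Timing: 1 h compound exposure, room temperature; Control set: unlabeled CBFb; Medium: Tris buffer pH 7.5 with salts and BSA; Compound: single test concentration of 20 µM, 1% DMSO final; Probe or stimulus: Venus-CBFb 100 nM.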
# Runt-SMMHC FRET: Runt domain-CBFb-SMMHC interaction inhibition | Q01196+Q13951 | Cerulean-Runt/Venus-CBFb-SMMHC FRET ratio 530/480, 1 h | inhibition, % at 20 µM | actives 0.74% (n = 220,000);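 active means mean inhibition across duplicate retests at 20 µM reaching about 50%, limit read from the data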;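 further: 0% = DMSO wells and 100% = wells with excess untagged CBFb-SMMHC; inhibitors lower the FRET ratio by blocking Runt binding to CBFb-SMMHC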
# * = called active by the depositor; u = inconclusive; x = no result given. Sampled rows, rich in hits. Any-hit rate of the full collection: about 3.4%.
SMILES,RanGTP-Imp inh,PHOSPHO1 block,Wee1 degr inh,Efa HMGR inh,Runt-CBFb FRET,Runt-SMMHC FRET
CCOC(=O)c1c(=O)n(O)c2ccc(C)cc2[n+]1[O-],-8,68*,-1,-3,-26,-70
COCCn1c(SCC#N)nnc1-c1ccc(OC)cc1,-1,-1,1,13*,1,0
CCCCn1nc(NC(=O)COC)c2cc3cc(OC)ccc3nc21,99*,9,x,x,x,x
CCOC(=O)c1cc2c(=O)n3ccccc3nc2n(CC2CCCO2)c1=NC(C)=O (centres undefined),71*,19,-2,x,42,59*
COc1ccc(Sc2nc3ccccc3n3c(C(F)(F)F)nnc23)cc1,0,6,2,0,-3,2
Cc1ccc(NC(=O)CSc2nc3ccccc3c(=O)n2CC2CCCO2)cc1 (centres undefined),-2,27,x,x,x,x
Cc1ccc(S(=O)(=O)N2CCC(C(=O)NCCc3ccc(S(N)(=O)=O)cc3)CC2)cc1,-3,7,5,1,2,1
COc1cc2c(cc1OC)C(c1ccccc1)N(S(C)(=O)=O)CC2 (centres undefined),0,11,1,2,2,-2
CCN(Cc1ccncc1)Cc1c(O)ccc2cc(Br)ccc12,u,-6,-3,15*,8,14
NC(=O)C1Cc2ccccc2CN1S(=O)(=O)c1ccc(Cl)s1 (centres undefined),1,28,x,x,x,x
COc1ccc(NS(=O)(=O)c2ccc(C)c(C(=O)N3CCCCCCC3)c2)cc1,2,x,x,x,x,x
CC(CNC(=O)c1ccc(OC2CCN(Cc3ccccn3)CC2)cc1)Oc1cccnc1 (centres undefined),3,37,x,x,x,x
Clc1ccc(-c2ccc(SCc3ccccn3)nn2)cc1,3,58,10*,-5,-1,1
CCn1c(SCC(=O)Nc2nccs2)nnc1-c1ccc(C)cc1,3,7,-3,-9,-3,1
Cc1cc(C)c2c(N)c(C(=O)NN)sc2n1,2,-7,-2,x,5,4
Cc1c(NC(=O)Nc2cc(F)c(F)cc2Cl)c(=O)n(-c2ccccc2)n1C,0,x,x,x,x,x
COc1cc(C(Nc2ccccn2)c2ccc3ccc(C)nc3c2O)cc(OC)c1O (centres undefined),u,73*,-2,-7,11,5
C/C(O)=c1/ccc2cccc3nc(C)nc1c23,54*,26,1,-2,-13,x
Cc1ccc(C(=O)N/C(=C\c2ccc(Br)cc2)c2nc(=S)[nH][nH]2)cc1,28*,19,5,-4,1,7
CC(=O)NC(=S)Nc1ccccc1N1CCN(C(=O)c2ccccc2)CC1,0,27,-3,-1,-1,1
C/C(CC(=O)NC(C)(C)C)=N\NC(=O)COc1ccc(C)cc1Br,0,32,9.5*,-4,0,1
Cc1ccnc(NC(c2cccnc2)c2ccc3cccnc3c2O)c1 (centres undefined),1,-122,-1,0,6,-3
C=CCn1c(C(C)NC(=O)c2ccccc2)n[nH]c1=S (centres undefined),2,80*,2,5,0,-1
C/C(=N\NC(=O)CC#N)c1cc2ccc(O)cc2oc1=O,2,26,4,1,20,92*
O=S1(=O)CC(O)C(NCCO)C1 (centres undefined),-1,65*,-1,-1,0,-1
SMILES,RanGTP-Imp inh,PHOSPHO1 block,Wee1 degr inh,Efa HMGR inh,Runt-CBFb FRET,Runt-SMMHC FRET
Cc1[nH]c(=O)c(C#N)c2c1COC(C)(C)C2,3,23,2,-11,0,0
COc1ccc(N(C(=O)C(C)C)S(=O)(=O)c2cccs2)cc1,-1,2,1,-7,2,0
Cc1nnc(SCC(=O)Nc2ccc3c(c2)OCCO3)n1N,3,26,-1,0,4,-2
COCCn1c(-c2cccs2)nc2nc3ccccc3nc21,7,9,-3,x,41,87*
COc1cccc(/C=N/Nc2cc(N3CCOCC3)ncn2)c1O,u,54,x,x,x,x
O=C(Nc1ccccc1N1CCOCC1)c1cccnc1,4,24,1,10*,0,-3
O=C(NC1CCC(O)CC1)c1ccc2c(c1)S(=O)(=O)N=C1CCCCCN12 (centres undefined),-1,x,x,x,x,x
COc1cc(NC(=O)Cn2cnc3sc(C)c(S(=O)(=O)N4CCOCC4)c3c2=O)cc(OC)c1OC,-3,-4,x,x,x,x
O=C(c1ccco1)[C@@H]1[C@@H]2C(=O)N(c3ccccc3)C(=O)[C@@H]2C2c3ccccc3C=CN21 (some centres undefined),28*,84*,6,x,-23,-58
Cc1nnc(NC(=O)c2cc3n(n2)C(C(F)(F)F)CC(C2CC2)N3)s1 (centres undefined),0,6,1,-4,1,2
COCCNc1oc(-c2ccc(F)cc2)nc1C#N,1,29,-3,4,1,-2
O=C(CC(c1ccccc1)c1ccccc1)N1CCN(c2ccccn2)CC1,5,66*,1,-1,-3,1
CCOC(=O)COc1ccc2c(=O)cc(-c3ccccc3)oc2c1,1,-18,0,x,0,0
Cc1ccc2nc3c(cc(C(=O)NCCc4ccccc4)c(=N)n3CCN3CCOCC3)c(=O)n2c1,159*,26,x,x,x,x
COc1ccc(-n2c(-c3ccco3)n[nH]c2=S)cc1,2,99*,-1,1,3,17
Cc1c(/C=N/NC(=O)C(C)(C)Oc2ccc(Cl)cc2)cnn1C,6,8,9.9*,0,-1,3
Cc1cccc(C(=O)Nc2ccc(C(=O)N/N=C/c3ccco3)cc2)c1,-21,x,x,x,x,x
Cn1c(OCc2cccnc2)nc2c1c(=O)n(Cc1ccc(Br)cc1)c(=O)n2C,2,1,-3,14*,-2,0
CC(=O)Nc1ccc(Cl)cc1C1COC(=O)C1=N (centres undefined),19*,-11,1,-4,-6,-8
COc1cccc(-c2nnc3sc(-c4ccco4)nn23)c1,4,74*,0,-5,0,-7
Nc1ccccc1Sc1ccc(C(=O)c2ccccc2C(=O)O)cc1[N+](=O)[O-],3,-19,2,x,50,2
COCCNC(=O)/C(C#N)=C/c1c(N2CC(C)OC(C)C2)nc2ccccn2c1=O (centres undefined),4,-5,-2,3,48,82*
Fc1ccccc1N1CCN(c2nc(-c3cccs3)nc3ccccc23)CC1,0,20,3,1,2,1
